From ChEMBL document CHEMBL2034886, “Anticancer and radiosensitizing evaluation of some new pyranothiazole-Schiff bases bearing the biologically active sulfonamide moiety” (Eur J Med Chem, 2012) come the findings set out here.

Molecules are shown by their SMILES.

Assay [1] deals with MCF7. Nature of the assay: Cytotoxicity against 8 Gy irradiated human MCF7 cells after 1 hr by clonogenic assay. Format: functional, cell-based. The following applies: MCF7, light or radiation study. An outline of the steps: (§1)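 MCF7 cells were treated with compound at 10, 25, 50 or 100 combined with one 8 Gy dose of ¹³⁷Cs gamma radiation at 1 Gy/min. Surviving fraction was measured 1 h after irradiation and given as mean ± SE relative to control, analysed by one-way ANOVA. IC50 was derived by nonlinear regression curve fitting.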

Assay [2] concerns MCF7. Nature of the assay: Cytotoxicity against 8 Gy irradiated human MCF7 cells assessed as surviving fraction at 25 uM after 1 hr by clonogenic assay (reference value: 0.927 +/- 0.02). Type of assay: functional. An outline of the steps:
as §1

Assay [3] concerns MCF7. Description: Cytotoxicity against human MCF7 cells after 48 hrs by sulforhodamine B assay. Format: functional, cell-based. Particulars: MCF7, 48 h. An outline of the steps: (§2)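 SRB assay on MCF7 breast cancer cells plated at 10^4 cells/well for 24 h before treatment. Compounds were dissolved in DMSO, diluted with saline and tested at 10, 25, 50 and 100 in triplicate wells for 48 h at 37 °C under 5% CO₂. Cells were fixed and stained 30 min with 0.4% SRB in 1% acetic acid, washed four times with acetic acid, and the dye was recovered in Tris-EDTA and read on an ELISA reader. IC50 was taken from the survival curve.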

For assay [4], the system named is MCF7. Nature of the assay: Cytotoxicity against human MCF7 cells assessed as surviving fraction at 50 uM after 48 hrs by sulforhodamine B assay. Type of assay: functional. Also noted: unit not given here. An outline of the steps:
as §2
For orientation: In SRB staining, fixed cells bind dye roughly in proportion to their protein.

Assay [5] relates to MCF7. Description: Cytotoxicity against human MCF7 cells assessed as surviving fraction at 25 uM after 48 hrs by sulforhodamine B assay. Type of assay: functional. An outline of the steps: as §2
Assay [6] has as its system MCF7. Description: Cytotoxicity against 8 Gy irradiated human MCF7 cells assessed as surviving fraction at 100 uM after 1 hr by clonogenic assay (reference value: 0.927 +/- 0.02). Type of assay: functional. The gist of the method:
as §1

In assay [7] the test system is MCF7. Description: Cytotoxicity against human MCF7 cells assessed as surviving fraction at 10 uM after 48 hrs by sulforhodamine B assay. Type of assay: functional. An outline of the steps:
as §2

Assay [8] deals with MCF7. Nature of the assay: Cytotoxicity against 8 Gy irradiated human MCF7 cells assessed as surviving fraction at 10 uM after 1 hr by clonogenic assay (reference value: 0.927 +/- 0.02). Type of assay: functional. The gist of the method:
as §1

Assay [9] relates to MCF7. Description: Cytotoxicity against 8 Gy irradiated human MCF7 cells assessed as surviving fraction at 50 uM after 1 hr by clonogenic assay (reference value: 0.927 +/- 0.02). Format: functional. An outline of the steps:
as §1

Assay [10] relates to MCF7. Description: Cytotoxicity against human MCF7 cells assessed as surviving fraction at 100 uM after 48 hrs by sulforhodamine B assay. Type of assay: functional. An outline of the steps:
as §2

In assay [11] the test system is MCF7. Nature of the assay: Ratio of doxorubicin IC50 to compound IC50 for human MCF7 cells. Format: functional.

For `COc1ccc(C2C(C#N)=C(N)Oc3nc(Nc4ccc(S(N)(=O)=O)cc4)sc32)cc1` (stereo not drawn), the results for the IC50 in the assay on MCF7 [1] and in the assay on MCF7 [3] were 14.8 µM and 27.5 µM, respectively. In addition, the Activity was 0.346 fraction (of 1) in the assay with MCF7 [2]; 0.331 with MCF7 [4]; 55% in the assay with MCF7 [5]; 0.201 fraction (of control) in the assay with MCF7 [6]; 0.81 fraction with MCF7 [7]; 0.618 fraction (unitless) with MCF7 [8]. Also, the Activity in the assay on MCF7 [9] is 0.171 fraction; in the assay on MCF7 [10] it was 35%.
In the case of `COc1ccc(C2C(C#N)=C(/N=C/c3ccccc3)Oc3nc(Nc4ccc(S(N)(=O)=O)cc4)sc32)cc1` (stereo not drawn), in the assay with MCF7 [3], the midpoint of inhibition, the IC50, lay at 33.5 µM. Besides, the Activity in the assay with MCF7 [4] amounted to 0.307; in the assay on MCF7 [5], 66.8%; in the assay with MCF7 [7], 0.825 fraction; with MCF7 [10], 27.1%.
As to `COc1ccc(C2C(C#N)=C(/N=C/c3ccccc3Cl)Oc3nc(Nc4ccc(S(N)(=O)=O)cc4)sc32)cc1` (stereo not drawn), the “Ratio IC50” value with MCF7 [11] is given as 3.1. Moreover, the IC50 in the assay on MCF7 [1] was 9.11 µM; with MCF7 [3] it was 10.2 µM. In addition, the Activity with MCF7 [2] is recorded as 0.237 fraction (of 1); with MCF7 [4], 0.36; in the assay with MCF7 [5] it was 32.3%; in the assay with MCF7 [6], 0.119 fraction (of control); with MCF7 [7], 0.541 fraction; in the assay with MCF7 [8] it was 0.453 fraction (unitless). The values for the Activity in the assay on MCF7 [9] and in the assay on MCF7 [10] were 0.135 fraction and 46%, respectively.
Regarding `COc1ccc(C2C(C#N)=C(/N=C/c3ccc(Cl)cc3)Oc3nc(Nc4ccc(S(N)(=O)=O)cc4)sc32)cc1` (stereo not drawn), the IC50 worked out at 8.72 µM in the assay with MCF7 [1] and 9.55 µM in the assay on MCF7 [3]. Also, the Activity is 0.217 fraction (of 1) with MCF7 [2]; 0.355 with MCF7 [4]; 25.1% in the assay on MCF7 [5]; 0.201 fraction (of control) in the assay on MCF7 [6]; 0.443 fraction with MCF7 [7]; 0.311 fraction (unitless) in the assay on MCF7 [8]. Further, the Activity in the assay on MCF7 [9] was found to be 0.17 fraction; in the assay on MCF7 [10], 29%.
As for `COc1ccc(C2C(C#N)=C(/N=C/c3cccc(Br)c3)Oc3nc(Nc4ccc(S(N)(=O)=O)cc4)sc32)cc1` (stereo not drawn), the Ratio IC50 with MCF7 [11] is 3.4. For the same compound, the IC50 in the assay with MCF7 [1] worked out at 8.72 µM; in the assay on MCF7 [3] it was 9.39 µM. Also, the Activity is reported as 0.211 fraction (of 1) in the assay with MCF7 [2]; 0.371 in the assay on MCF7 [4]; 23.3% in the assay with MCF7 [5]; 0.235 fraction (of control) with MCF7 [6]; 0.435 fraction with MCF7 [7]; 0.319 fraction (unitless) with MCF7 [8]. Further, the Activity in the assay on MCF7 [9] turned out to be 0.119 fraction; in the assay on MCF7 [10] it was 30.9%.
In the assay on MCF7 [3], `COc1ccc(C2C(C#N)=C(/N=C/c3ccc(F)cc3)Oc3nc(Nc4ccc(S(N)(=O)=O)cc4)sc32)cc1` (stereo not drawn) had an IC50 of 28.9 µM. The Activity amounted to 0.38 in the assay on MCF7 [4], 55.1% in the assay with MCF7 [5], 0.845 fraction with MCF7 [7] and 44.3% with MCF7 [10].
For `COc1ccc(C2C(C#N)=C(/N=C/c3ccc(Cl)cc3Cl)Oc3nc(Nc4ccc(S(N)(=O)=O)cc4)sc32)cc1` (stereo not drawn) the same measures were 23.5 µM, 0.377, 50.3%, 0.693 fraction and 39.1%.
`COc1ccc(C2C(C#N)=C(/N=C/c3ccc([N+](=O)[O-])cc3)Oc3nc(Nc4ccc(S(N)(=O)=O)cc4)sc32)cc1` (stereo not drawn): in the assay with MCF7 [11], the Ratio IC50 was found to be 3.3. Moreover, the IC50 in the assay on MCF7 [1] was found to be 7.55 µM; with MCF7 [3], 9.7 µM. The Activity is recorded as 0.201 fraction (of 1) in the assay on MCF7 [2]; 0.313 in the assay with MCF7 [4]; 32.7% with MCF7 [5]; 0.13 fraction (of control) in the assay on MCF7 [6]; 0.48 fraction in the assay with MCF7 [7]; 0.403 fraction (unitless) in the assay on MCF7 [8]. Moreover, the results for the Activity in the assay with MCF7 [9] and in the assay on MCF7 [10] were 0.1 fraction and 38.1%, respectively.
As for `COc1ccc(C2C(C#N)=C(/N=C/c3ccc(N(C)C)cc3)Oc3nc(Nc4ccc(S(N)(=O)=O)cc4)sc32)cc1` (stereo not drawn), the IC50 in the assay on MCF7 [3] is 36.2 µM. Besides, the Activity is 0.347 with MCF7 [4], 70.1% in the assay with MCF7 [5], 0.792 fraction in the assay with MCF7 [7] and 37.8% in the assay with MCF7 [10].
The like results for `COc1ccc(C2C(C#N)=C(/N=C/C=C/c3ccccc3)Oc3nc(Nc4ccc(S(N)(=O)=O)cc4)sc32)cc1` (stereo not drawn) were, in that order, 28.9 µM, 0.242, 60.1%, 0.828 fraction and 37%.
For `COc1ccc(C2C(C#N)=C(/N=C/c3ccc(O)cc3)Oc3nc(Nc4ccc(S(N)(=O)=O)cc4)sc32)cc1` (stereo not drawn) the same measures were 34.5 µM, 0.37, 63.8%, 0.872 fraction and 30.7%.
The like results for `COc1ccc(C2C(C#N)=C(/N=C/c3ccc4c(c3)OCO4)Oc3nc(Nc4ccc(S(N)(=O)=O)cc4)sc32)cc1` (stereo not drawn) were, in that order, 38.2 µM, 0.419, 66%, 0.814 fraction and 39.3%.

The term IC50 denotes the concentration that inhibits the measured activity by half.
